This note sets out measurements from PubChem BioAssay.

Experiment [1] can be described thus: RPL19A-GFP modulators, yeast TOR pathway, confirmation, cell-based, S. cerevisiae, flow cytometry, cherry picks, mother/daughter gates (AID 2270;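 active = GFP response below 50% of the DMSO control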). Conditions: S. cerevisiae RPL19A-GFP strain, 3 h, at 10 µM, stronger effect = lower value, 100 = same GFP as DMSO wells. On the technique in general: In flow cytometry, cells or beads pass a laser one at a time.
The nature of experiment [2]: LAP4-GFP expression modulators in yeast, confirmation, cell-based, cherry picks, flow cytometry, mother/daughter gates (AID 2271;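 active = GFP response above 150% of the DMSO control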;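 note: ratio of sample to DMSO plate mean so 100% equals DMSO level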). As to conditions: S. cerevisiae LAP4-GFP strain, 3 h, at 10 µM, stronger effect = higher value, 100 means same as DMSO control. Summed up:
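Material: Alexa Fluor 633-labelled Saccharomyces cerevisiae GFP-fusion strain, single-plex | Amount: Yeast cells seeded at OD600 of 0.2 | Buffer or medium: SC growth medium | Schedule: 3 h exposure, 30 °C | Measured by: HT flow cytometry, GFP fluorescence channel | Evaluation: % GFP response vs DMSO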

Experiment [3] in a line: modulators of MEP2-GFP levels in yeast, confirmation, S. cerevisiae, flow cytometry GFP, cherry picks (AID 2272;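 active = GFP response above 150% of the DMSO control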;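 note: ratio of well signal to plate DMSO mean so 100% equals DMSO level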). As to conditions: S. cerevisiae MEP2-GFP strain, 3 h, at 10 µM, stronger effect = higher value.
The nature of experiment [4]: AGP1-GFP expression modulators, hit retest, confirmation, cell-based, flow cytometry, S. cerevisiae, cherry picks (AID 2273).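 Note: median GFP channel fluorescence over the whole cell population gate.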 Conditions: S. cerevisiae AGP1-GFP strain, 3 h, at 10 µM.
Experiment [5] in a line: modulators of CIT2-GFP expression in yeast, confirmation, S. cerevisiae, GFP fusion, cherry picks, mother/daughter gates (AID 2274). As to conditions: S. cerevisiae CIT2-GFP strain, flow cytometry, 3 h, at 10 µM, stronger effect = higher value.
Setting [6] is: measured here: daughter cell gate.
Where [7] appears, read: measured here: mother cell gate.
Setting [8] is: measured here: daughter cell gate response.
[9] abbreviates: measured here: mother cell gate response.

Active and inactive are the calls of the source.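 Rule for the calls, unless noted: active = GFP response above 150% of the DMSO level; inconclusive = fewer than 70 events counted for a yeast strain; inactive = the rest.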

On to `CCCCNC(=O)c1c(O)c2cccc3c2n(c1=O)CCC3`, for which the GFP response vs DMSO in experiment [1] was 98.8% (inactive); in experiment [1] (setting [6]) it was 98.4%; in experiment [1] (setting [7]), 99.8%; in experiment [3], 100% (inactive). The GFP response relative to DMSO in experiment [2] is 97.4% (inactive); in experiment [2] (setting [8]), 95.6%; in experiment [2] (setting [9]), 100%. Besides, the GFP response, % of DMSO in experiment [4] was 100% (inactive); in experiment [5] it was 97.8% (inactive); in experiment [5] (setting [6]), 96.5%; in experiment [5] (setting [7]), 97.7%.

For the molecule `CCc1ccc(C(=O)/C=C/c2ccc([N+](=O)[O-])o2)cc1`, the GFP response vs DMSO in experiment [1] was 104% (inactive); in experiment [1] (setting [6]), 108%; in experiment [1] (setting [7]), 103%; in experiment [3], 180% (active). Besides, the GFP response relative to DMSO is 146% (inactive) in experiment [2], 141% in experiment [2] (setting [8]) and 152% in experiment [2] (setting [9]). The GFP response, % of DMSO in experiment [4] was 99.1% (inactive); in experiment [5] it was 154% (active); in experiment [5] (setting [6]), 156%; in experiment [5] (setting [7]) it was 148%.

For the molecule `Cc1ccc(NC(=O)c2ccc([N+](=O)[O-])o2)cc1C`, the GFP response vs DMSO in experiment [1] is 100% (inactive); in experiment [1] (setting [6]), 104%; in experiment [1] (setting [7]) it was 95.8%; in experiment [3], 110% (inactive). Further, the results for the GFP response relative to DMSO in experiment [2], in experiment [2] (setting [8]) and in experiment [2] (setting [9]) were 128% (inactive), 111% and 127%, respectively. For the same molecule, the GFP response, % of DMSO is 99.8% (inactive) in experiment [4], 100% (inactive) in experiment [5], 105% in experiment [5] (setting [6]) and 96% in experiment [5] (setting [7]).

Turning to `Clc1ccc(-n2nnnc2Sc2ncnc3sccc23)cc1`, the GFP response vs DMSO in experiment [1] was 100% (inactive); in experiment [1] (setting [6]), 98.4%; in experiment [1] (setting [7]) it was 98.8%; in experiment [3], 131% (inactive). Moreover, the GFP response relative to DMSO is 131% (inactive) in experiment [2], 123% in experiment [2] (setting [8]) and 130% in experiment [2] (setting [9]). In addition, the GFP response, % of DMSO in experiment [4] is 115% (inactive); in experiment [5], 106% (inactive); in experiment [5] (setting [6]) it was 105%; in experiment [5] (setting [7]), 105%.

On to `CCOC(=O)c1c(C)oc2c1c(C(c1ccncc1)N1CCOCC1)c(O)c1ccccc12` (centres undefined), for which the GFP response vs DMSO was 102% (inactive) in experiment [1], 109% in experiment [1] (setting [6]), 89.6% in experiment [1] (setting [7]) and 131% (inactive) in experiment [3]. Also, the values for the GFP response relative to DMSO in experiment [2], in experiment [2] (setting [8]) and in experiment [2] (setting [9]) were 186% (active), 167% and 180%, respectively. Moreover, the GFP response, % of DMSO is 101% (inactive) in experiment [4], 103% (inactive) in experiment [5], 114% in experiment [5] (setting [6]) and 94.4% in experiment [5] (setting [7]).

In the case of `CCCCOc1ccc(C(=O)N2CCN(c3ccc(N4CCOCC4)nn3)CC2)cc1`, the GFP response vs DMSO in experiment [1] was 97.4% (inactive); in experiment [1] (setting [6]), 99.1%; in experiment [1] (setting [7]) it was 94.9%; in experiment [3], 98.3% (inactive). Further, the values for the GFP response relative to DMSO in experiment [2], in experiment [2] (setting [8]) and in experiment [2] (setting [9]) were 97.9% (inactive), 97.6% and 97.2%, respectively. For the same molecule, the GFP response, % of DMSO is 97.2% (inactive) in experiment [4], 98.3% (inactive) in experiment [5], 101% in experiment [5] (setting [6]) and 98.5% in experiment [5] (setting [7]).

For the molecule `CC(C)c1nnc(-c2ccc(Cl)cc2)c(N(C)C)n1`, the GFP response vs DMSO is 98.9% (inactive) in experiment [1], 99.3% in experiment [1] (setting [6]), 97.8% in experiment [1] (setting [7]) and 103% (inactive) in experiment [3]. In addition, the GFP response relative to DMSO in experiment [2] is 98.9% (inactive); in experiment [2] (setting [8]), 96%; in experiment [2] (setting [9]) it was 99.5%. In addition, the GFP response, % of DMSO in experiment [4] was 106% (inactive); in experiment [5], 100% (inactive); in experiment [5] (setting [6]) it was 101%; in experiment [5] (setting [7]) it was 100%.

Consider `Cc1ccccc1OC1CCN(C(=O)C2CCC(=O)N(C3CCCC3)C2)CC1` (centres undefined), for which the GFP response vs DMSO was 97.6% (inactive) in experiment [1], 98.4% in experiment [1] (setting [6]), 97.7% in experiment [1] (setting [7]) and 105% (inactive) in experiment [3]. Further, the GFP response relative to DMSO is 101% (inactive) in experiment [2], 99.2% in experiment [2] (setting [8]) and 99.3% in experiment [2] (setting [9]). For the same molecule, the GFP response, % of DMSO in experiment [4] was 96.6% (inactive); in experiment [5], 95.5% (inactive); in experiment [5] (setting [6]) it was 95.4%; in experiment [5] (setting [7]), 95%.

Regarding `COC(=O)c1ccc2nc(Nc3nc4ccc(F)cc4s3)sc2c1`, the GFP response vs DMSO in experiment [1] is 101% (inactive); in experiment [1] (setting [6]) it was 101%; in experiment [1] (setting [7]), 102%; in experiment [3], 97.8% (inactive). The GFP response relative to DMSO in experiment [2] is 81.8% (inactive); in experiment [2] (setting [8]), 84.8%; in experiment [2] (setting [9]), 86%. Besides, the GFP response, % of DMSO in experiment [4] is 97% (inactive); in experiment [5], 108% (inactive); in experiment [5] (setting [6]), 105%; in experiment [5] (setting [7]), 109%.

`N/C(=N\OC(=O)c1ccccc1Cl)c1ccc(Cl)cc1`: the GFP response vs DMSO in experiment [1] is 101% (inactive); in experiment [1] (setting [6]), 101%; in experiment [1] (setting [7]) it was 101%; in experiment [3], 108% (inactive). Besides, the GFP response relative to DMSO is 135% (inactive) in experiment [2], 115% in experiment [2] (setting [8]) and 135% in experiment [2] (setting [9]). Further, the GFP response, % of DMSO in experiment [4] was 77.2% (inactive); in experiment [5], 130% (inactive); in experiment [5] (setting [6]) it was 117%; in experiment [5] (setting [7]), 132%.

For `CC(=O)Nc1ccc(NC(=O)c2nc(S(=O)(=O)Cc3cccc(C)c3)ncc2Cl)cc1`, the GFP response vs DMSO in experiment [1] is 102% (inactive); in experiment [1] (setting [6]) it was 99.5%; in experiment [1] (setting [7]), 103%; in experiment [3], 100% (inactive). The GFP response relative to DMSO in experiment [2] was 93.8% (inactive); in experiment [2] (setting [8]), 97.2%; in experiment [2] (setting [9]), 95.2%. Further, the GFP response, % of DMSO is 97.4% (inactive) in experiment [4], 104% (inactive) in experiment [5], 103% in experiment [5] (setting [6]) and 105% in experiment [5] (setting [7]).

On to `Cc1nnc(NC(=O)c2ccc(S(=O)(=O)N3CCCCCC3)cc2)o1`, for which the GFP response vs DMSO in experiment [1] is 99.4% (inactive); in experiment [1] (setting [6]), 99.3%; in experiment [1] (setting [7]) it was 100%; in experiment [3], 101% (inactive). Besides, the figures for the GFP response relative to DMSO in experiment [2], in experiment [2] (setting [8]) and in experiment [2] (setting [9]) were 97% (inactive), 97.5% and 97.3%, respectively. Moreover, the GFP response, % of DMSO in experiment [4] is 99% (inactive); in experiment [5] it was 100% (inactive); in experiment [5] (setting [6]) it was 103%; in experiment [5] (setting [7]), 96.8%.

For `Cc1cc(/C=C2/SC(=S)N(c3cccc(Cl)c3)C2=O)c(C)n1-c1cccnc1`, the GFP response vs DMSO in experiment [1] is 107% (inactive); in experiment [1] (setting [6]), 106%; in experiment [1] (setting [7]), 108%; in experiment [3], 135% (inactive). Moreover, the GFP response relative to DMSO was 133% (inactive) in experiment [2], 125% in experiment [2] (setting [8]) and 136% in experiment [2] (setting [9]). Moreover, the GFP response, % of DMSO in experiment [4] is 110% (inactive); in experiment [5] it was 118% (inactive); in experiment [5] (setting [6]), 117%; in experiment [5] (setting [7]), 117%.

`O=S(=O)(c1ccc(Oc2ccc(Br)cc2)cc1)N1CCOCC1`: the GFP response vs DMSO in experiment [1] is 103% (inactive); in experiment [1] (setting [6]), 102%; in experiment [1] (setting [7]), 103%; in experiment [3], 97.5% (inactive). In addition, the GFP response relative to DMSO was 86% (inactive) in experiment [2], 86.4% in experiment [2] (setting [8]) and 83.7% in experiment [2] (setting [9]). Besides, the GFP response, % of DMSO in experiment [4] is 90.1% (inactive); in experiment [5], 95% (inactive); in experiment [5] (setting [6]), 96.4%; in experiment [5] (setting [7]), 93.3%.
